Experimental data published in ChEMBL document CHEMBL3259625 (ACS Med Chem Lett, 2014).

Experiments:
Liver microsome [1] = experiment: (§1) Half life in human liver microsomes at 1 uM by LC-MS/MS analysis in presence of NADPH; type: ADME; settings: microsomes, 1 µM
How it was run: (§2)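 Microsomal stability was measured in human, rat and mouse liver microsomes, with sunitinib run in parallel as the reference compound.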

[2] = (§3) Half life in rat liver microsomes at 1 uM by LC-MS/MS analysis in presence of NADPH; type: ADME; settings: liver microsomes; how it was run: as §2
Liver = experiment: (§4) Half life in mouse liver microsomes at 1 uM by LC-MS/MS analysis in presence of NADPH; type: ADME; settings: microsomes, 1 µM; how it was run: as §2
Trypanosoma cruzi = experiment: Antitrypanosomal activity against trypomastigotes of Trypanosoma cruzi CA-I/72 infected in mouse C2C12 cells after 72 hrs; type: functional, organism-based; settings: CA-I/72, C2C12, 72 h
How it was run: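 EC50 derived from dose–response curves against T. cruzi in infected mouse C2C12 myoblasts.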

Liver microsome [3] = experiment: as §3; type: ADME; settings: microsomes, 1 µM; how it was run: as §2
Cytochrome P450 1A2 = molecular target: T1, Cytochrome P450 1A2 (Homo sapiens, UniProt P05177); experiment: (§5) Inhibition of CYP1A2 in human liver microsomes assessed as phenacetin […] to acetaminophen at 1 uM after 10 mins in presence of NADPH; type: ADME; settings: microsomes, 10 min, 1 µM
T1 sequence (P05177 whole entry): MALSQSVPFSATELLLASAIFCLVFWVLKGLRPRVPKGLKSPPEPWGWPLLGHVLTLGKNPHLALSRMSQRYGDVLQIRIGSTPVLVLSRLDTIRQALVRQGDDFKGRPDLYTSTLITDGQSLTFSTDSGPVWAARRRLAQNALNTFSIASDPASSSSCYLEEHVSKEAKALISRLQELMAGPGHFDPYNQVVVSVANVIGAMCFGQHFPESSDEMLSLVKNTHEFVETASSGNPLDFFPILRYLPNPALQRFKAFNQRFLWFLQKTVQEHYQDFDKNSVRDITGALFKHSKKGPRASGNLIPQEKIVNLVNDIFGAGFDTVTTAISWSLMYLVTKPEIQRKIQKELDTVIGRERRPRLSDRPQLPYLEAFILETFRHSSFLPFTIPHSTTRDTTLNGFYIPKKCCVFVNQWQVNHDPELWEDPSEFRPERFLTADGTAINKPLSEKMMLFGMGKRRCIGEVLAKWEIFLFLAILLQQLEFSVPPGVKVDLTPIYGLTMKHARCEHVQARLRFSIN

Cytochrome P450 2C9 = Cytochrome P450 2C9 (Homo sapiens, UniProt P11712); experiment: (§6) Inhibition of CYP2C9 in human liver microsomes assessed as tolbutamide hydroxylation to hydroxytolbutamide at 1 uM after 10 mins in presence of NADPH; type: ADME; settings: microsomes, 10 min, 1 µM
Cytochrome P450 2D6 = Cytochrome P450 2D6 (Homo sapiens, UniProt P10635); experiment: (§7) Inhibition of CYP2D6 in human liver microsomes assessed as bufuralol hydroxylation to 4'-hydroxybufuralol at 1 uM after 10 mins in presence of NADPH; type: ADME; settings: microsomes, 10 min, 1 µM
Cytochrome P450 3A4 = Cytochrome P450 3A4 (Homo sapiens, UniProt P08684); experiment: (§8) Inhibition of CYP3A4 in human liver microsomes assessed as midazolam hydroxylation to 1'-hydroxymidazolam at 1 uM after 10 mins in presence of NADPH; type: ADME; settings: microsomes, 10 min, 1 µM
[4] = as §1; type: ADME; settings: liver microsomes; how it was run: as §2
[5] = as §4; type: ADME; settings: liver microsomes; how it was run: as §2
CYP1A2 = molecular target: T2, CYP1A2 (Homo sapiens, UniProt P05177); experiment: as §5; type: ADME; settings: liver microsomes, probe phenacetin
T2 sequence (P05177 whole entry): T1 sequence (P05177 whole entry)

CYP2C9 = CYP2C9 (Homo sapiens, UniProt P11712); experiment: as §6; type: ADME; settings: liver microsomes, probe tolbutamide
CYP2D6 = CYP2D6 (Homo sapiens, UniProt P10635); experiment: as §7; type: ADME; settings: liver microsomes, probe bufuralol
CYP3A4 = CYP3A4 (Homo sapiens, UniProt P08684); experiment: as §8; type: ADME; settings: liver microsomes, probe midazolam
Chain of CYP3A4 (P08684 whole entry): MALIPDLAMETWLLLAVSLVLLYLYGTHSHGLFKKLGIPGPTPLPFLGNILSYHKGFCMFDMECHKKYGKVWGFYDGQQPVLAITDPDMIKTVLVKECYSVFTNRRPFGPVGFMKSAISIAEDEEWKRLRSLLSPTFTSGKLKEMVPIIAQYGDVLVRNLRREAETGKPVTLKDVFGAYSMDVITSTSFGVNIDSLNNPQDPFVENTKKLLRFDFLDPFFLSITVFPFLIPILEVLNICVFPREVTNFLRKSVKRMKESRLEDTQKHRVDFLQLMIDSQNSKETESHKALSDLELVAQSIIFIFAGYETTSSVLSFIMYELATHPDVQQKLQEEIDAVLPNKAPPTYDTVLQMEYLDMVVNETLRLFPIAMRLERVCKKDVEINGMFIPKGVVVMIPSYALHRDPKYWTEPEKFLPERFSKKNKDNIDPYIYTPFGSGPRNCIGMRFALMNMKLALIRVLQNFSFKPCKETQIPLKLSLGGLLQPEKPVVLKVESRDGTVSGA

Chain of CYP2C9 (P11712 whole entry): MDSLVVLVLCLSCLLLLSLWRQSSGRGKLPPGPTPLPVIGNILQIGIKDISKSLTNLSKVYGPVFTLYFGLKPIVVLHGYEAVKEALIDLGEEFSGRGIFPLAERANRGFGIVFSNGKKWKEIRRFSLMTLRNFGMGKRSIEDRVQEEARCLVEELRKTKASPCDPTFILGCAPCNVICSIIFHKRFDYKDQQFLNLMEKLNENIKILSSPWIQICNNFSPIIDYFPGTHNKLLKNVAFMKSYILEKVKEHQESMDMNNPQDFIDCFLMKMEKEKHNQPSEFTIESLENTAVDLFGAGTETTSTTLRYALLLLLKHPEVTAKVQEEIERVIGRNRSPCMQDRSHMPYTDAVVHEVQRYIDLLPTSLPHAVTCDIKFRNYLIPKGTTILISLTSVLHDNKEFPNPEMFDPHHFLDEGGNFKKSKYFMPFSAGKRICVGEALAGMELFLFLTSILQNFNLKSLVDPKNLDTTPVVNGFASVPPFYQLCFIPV
Chain of CYP2D6 (P10635 whole entry): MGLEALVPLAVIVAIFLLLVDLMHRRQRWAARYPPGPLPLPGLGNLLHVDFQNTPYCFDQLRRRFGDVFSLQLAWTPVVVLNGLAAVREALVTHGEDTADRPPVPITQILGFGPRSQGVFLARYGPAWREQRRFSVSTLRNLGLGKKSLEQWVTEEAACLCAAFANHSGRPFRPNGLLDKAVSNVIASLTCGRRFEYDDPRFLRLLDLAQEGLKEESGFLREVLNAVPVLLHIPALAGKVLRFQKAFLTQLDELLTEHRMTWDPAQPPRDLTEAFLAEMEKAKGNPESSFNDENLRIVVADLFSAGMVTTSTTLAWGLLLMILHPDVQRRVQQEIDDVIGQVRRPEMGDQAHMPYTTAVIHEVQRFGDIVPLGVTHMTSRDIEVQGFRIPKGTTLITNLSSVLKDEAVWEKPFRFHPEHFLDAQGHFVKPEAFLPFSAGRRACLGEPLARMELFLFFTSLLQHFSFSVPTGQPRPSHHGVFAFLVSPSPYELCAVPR
Chain of Cytochrome P450 2C9 (P11712 whole entry): as the sequence (P11712 whole entry) above
Chain of Cytochrome P450 3A4 (P08684 whole entry): as the sequence (P08684 whole entry) above
Chain of Cytochrome P450 2D6 (P10635 whole entry): as the sequence (P10635 whole entry) above

Row | Compound | t1/2 (Liver microsome [1]) | half-life at 1 µM [2] | t1/2 (Liver) | EC50 (Trypanosoma cruzi) | t1/2 (Liver microsome [3]) | inhibition (INH) (Cytochrome P450 1A2) | inhibition (INH) (Cytochrome P450 2C9) | inhibition (INH) (Cytochrome P450 2D6) | inhibition (INH) (Cytochrome P450 3A4) | half-life at 1 µM [4] | half-life at 1 µM [5] | inhibition at 10 min, 1 µM (CYP1A2) | inhibition at 10 min, 1 µM (CYP2C9) | inhibition at 10 min, 1 µM (CYP2D6) | inhibition at 10 min, 1 µM (CYP3A4)
1 | O=C(N[C@H](Cc1c[nH]c2ccccc12)C(=O)Nc1ccncc1)c1ccc(-c2cccc(F)c2)cc1F | 18 min | 20 min | 27 min | – | – | – | – | – | – | – | – | – | – | – | –
2 | O=C(N[C@H](Cc1c[nH]c2ccccc12)C(=O)Nc1ccncc1)c1ccc(-c2cc(F)ccc2F)cc1F | 17 min | – | – | 1.3 nM | 17 min | 3% | 92% | 47% | 74% | – | – | – | – | – | –
3 | O=C(N[C@H](Cc1c[nH]c2ccccc12)C(=O)Nc1ccncc1)c1ccc(-c2ccc(F)c(F)c2)cc1F | 18 min | – | 39 min | – | – | – | – | – | – | – | – | – | – | – | –
4 | O=C(N[C@H](Cc1c[nH]c2ccccc12)C(=O)Nc1ccncc1)c1ccc(-c2ccc(C(F)(F)F)c(F)c2)cc1F | – | 39 min | – | 2.9 nM | – | – | – | – | – | 45 min | 69 min | -4% | 92% | 27% | 24%
5 | O=C(N[C@H](Cc1c[nH]c2ccccc12)C(=O)Nc1ccncc1)c1ccc(N2CCN(c3cccc(C(F)(F)F)c3)CC2)cc1F | – | 24 min | – | 0.47 nM | – | – | – | – | – | 8 min | 11 min | 10% | 96% | 74% | 86%
6 | O=C(N[C@H](Cc1c[nH]c2ccccc12)C(=O)Nc1ccncc1)c1ccc(-c2ccc(OCc3ccc(F)cc3F)c(F)c2)cc1F | – | 30 min | – | 0.6 nM | – | – | – | – | – | 25 min | 34 min | -9% | 84% | 21% | 38%
7 | O=C(N[C@H](Cc1c[nH]c2ccccc12)C(=O)Nc1ccncc1)c1ccc(-c2ccc(OCc3ccc(F)cc3)c(C(F)(F)F)c2)cc1F | – | 53 min | – | 9.2 nM | – | – | – | – | – | 29 min | 51 min | -26% | 41% | -17% | 15%
